INS promoter act – TRM-6 insulin promoter activation | activation, % at 2 µM | AID 1296 | TRM-6 cells (human fetal islet line), insulin promoter eGFP reporter, imaging; plate-scaled: unstimulated 0, stimulated control 100 | 0.81% of 130,000 active;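 active = activation at 2 µM above a set limit, confirmed on inspection of the cell images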;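 note: share of cells whose green reporter signal exceeds an intensity cutoff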
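Assay system: TRM-6 human fetal islet cells, insulin promoter–eGFP reporter; Also added: 0.75 µM tamoxifen as reporter inducer; Schedule: 15 h tamoxifen pre-treatment, 48 h compound treatment at 37 °C; Signal: fixed-cell fluorescence microscopy, eGFP plus Hoechst; Read-out: percent activation from GFP-positive cell fraction; Control set: stimulated and unstimulated wells.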
The depositor's hits bear a star; [ ] = another dose, or the depositor's remark. The sample as a whole holds a higher share of hits than the screen did.

SMILES | INS promoter act
O=C(Nc1cnn(C23CC4CC(CC(C4)C2)C3)c1)c1cnn2c(C(F)(F)F)cc(-c3ccco3)nc12 | -6
COCCNC(=O)C(c1ccc(C)o1)N(Cc1ccco1)C(=O)c1snc(C(N)=O)c1N (stereo unspecified) | 0
N#CC1=C(N)Oc2n[nH]c(-c3cccs3)c2C1c1ccsc1 (stereo unspecified) | 324
Cc1ccc(C(=O)CSc2nc(C)cc(SCc3nnc(-c4ccccc4)o3)n2)cc1 | 0
COc1ccc([N+](=O)[O-])cc1NC(=O)CCN1CCN(CCO)CC1 | -7
CC(C)(CCl)C(=O)Nc1ccc(C(F)(F)F)cc1 | -85
Cc1ccc(C(=O)c2sc3nsc(C)c3c2N)cc1 | -4
CCOC(=O)/C(C#N)=C\C1=C(N2CCCC2)CC(C)(C)OC1 | -3
COc1cc(-c2nc(S(=O)(=O)c3ccc(Cl)cc3)c(N3CCOCC3)o2)cc(OC)c1OC | 114
COc1ccc2[nH]c(=O)c(CN(C(C)=O)c3cccc(C)c3)cc2c1 | -91
CCc1ccc(N2CC(C(=O)Nc3cccnc3)CC2=O)cc1 (stereo unspecified) | 3
CCOc1cc(S(=O)(=O)Nc2ccc(Cl)cn2)ccc1Cl | -2
CCOC(=O)N1CCN(C(=O)COc2ccc(S(=O)(=O)NC3CCCCC3)cc2C)CC1 | 123
O=C(/C=C/c1ccccc1)N1CCN(CC(O)COc2ccccc2)CC1 (stereo unspecified) | -5
O=C(Nc1ccccc1)c1ccc2c(c1)OCCO2 | 9
O=C(c1cc(F)ccc1F)C1CCCN(C(=O)CCN2CCCCO2)C1 (stereo unspecified) | -8
O=C(CC1NCCc2ccccc21)Nc1ccccc1 (stereo unspecified) | 7
CCN(CC)CCCN1C(=O)C(=O)/C(=C(/O)c2ccc3c(c2)OCCO3)C1c1ccco1 (stereo unspecified) | -6
COC(=O)c1sc2cc([N+](=O)[O-])cc(SCC(C)C)c2c1N | 590*
CC(=O)Nc1ccc(NC(=O)Cn2cnc3c(cnn3C(C)(C)C)c2=O)cc1 | 431*
Cc1c(NC(=O)CN2CCCc3ccccc32)c(=O)n(-c2ccccc2)n1C | 0
Cc1ccccc1CN1CCN(S(C)(=O)=O)CC1 | 444*
Cc1ccc(-n2c(SCc3nc4ccccc4c(=O)[nH]3)nnc2-c2ccccc2O)cc1 | 0
Cc1ccccc1OCCCC(=O)Nc1ccc2c(c1)OCO2 | -7
CCc1ccc(NC(=S)N2CCN(c3cccc(C(F)(F)F)c3)CC2)cc1 | 0
SMILES | INS promoter act
Cc1cc(/C=C(\C#N)C(=O)Nc2ccccc2)c(C)n1-c1ccc2c(c1)OCO2 | -7
C=C(C)c1cccc(C(C)(C)NC(=O)Nc2ncccn2)c1 | -3
CCOC(=O)N1CCN(C(=O)c2cc(-n3cnnc3)ccc2Cl)CC1 | 14
COc1cccc(/C(O)=C2/C(=O)C(=O)N(CCN3CCOCC3)C2c2cccnc2)c1 (stereo unspecified) | 531*
Cc1nccn1CCCN1C(=O)OC2(CCCCC2)C1(C)O (stereo unspecified) | 61
O=C(CSc1nnnn1-c1ccc2c(c1)CCC2)NCc1cccs1 | 7
Nn1c(SCC(=O)N2CCOCC2)nnc1-c1ccccc1Cl | 111*
Cc1ccc(NC(=O)CNC2CCS(=O)(=O)C2)cc1C (stereo unspecified) | -3
Cc1ccc2nc(/C(C#N)=C\c3ccc(N4CCOCC4)o3)[nH]c2c1 | 456*
CC(C)Cn1c(N)c(C(=O)CSc2nnnn2C)c(=O)n(C)c1=O | -9
Fc1ccc(-c2cc(C(F)(F)F)n3ncnc3n2)cc1 | 235*
O=C(c1ccc(COc2ccccc2Br)o1)N1CCN(c2ccccn2)CC1 | 3
COc1ccc(N(CC(=O)N/N=C/c2ccc3c(c2)OCO3)S(=O)(=O)c2ccc(NC(C)=O)cc2)cc1 | 6
CCc1cc(CNC(=O)CCc2nnc(Cc3cccc(C)c3)o2)on1 | 6
O=C1c2ccccc2C(=O)N1CC(O)CN1CCOCC1 (stereo unspecified) | 533*
Cc1cc(N2CC(C(=O)NCc3cccs3)CC2=O)ccc1C(C)C (stereo unspecified) | 0
COc1ccc(C(=O)NC(=S)Nc2ccccc2N2CCOCC2)cc1Br | -2
CN(C)c1ccc(/C=C/c2ccncc2)cc1 | 87*
COc1ccc2c(C(=O)CN3CCN(c4ccccc4)CC3)c[nH]c2c1 | 94*
N/C(=N\OC(=O)CCc1ccccc1)c1ccccc1Cl | -10
Cc1cc(N2CCN(S(=O)(=O)c3ccc(Cl)cc3)CC2)c2ccccc2n1 | 100*
O=c1[nH]c(CS(=O)(=O)c2ccccc2)nc2ccccc12 | 6
COc1ccc2c(c1)O[C@@H](c1cccc(C(F)(F)F)c1)[C@H](OC(=O)N[C@H]1CCCc3ccccc31)C2=O | -10
CCC1CCCCN1CCCNC(=O)C1CCN(S(=O)(=O)N2CCCCC2)CC1 (stereo unspecified) | 215*
Cn1nc(C(=O)NCc2ccccn2)c2ccccc2c1=O | -20
SMILES | INS promoter act
CC(C)CC(=O)n1sc(NC(=O)c2ccccc2)nc1=O | 7
CCOc1ccc(C(=O)OCCN(CC)CC)cc1 | -80
CC(=O)NC1(c2nnnn2CCOC(=O)Nc2ccc(Cl)cc2)CCCCC1 | 110
CC(C)(C)C(=O)Nc1nnc(CSCc2ccccc2F)s1 | 9
CN(C)S(=O)(=O)c1ccc(C(=O)Nc2nc(-c3cc4ccccc4o3)cs2)cc1 | 8
C=CCNCCOCCSc1ccc(Cl)cc1 | -8
O=S(=O)(c1ccc(OCC(O)CN2CCN(c3ccccc3)CC2)cc1)N1CCOCC1 (stereo unspecified) | 111
Cc1ccccc1NC(=O)CC1SCCNC1=O (stereo unspecified) | 56
COCCNC(=O)COC(=O)/C=C/c1cnc2ccccc2n1 | 9
C=CCNc1nnc(SC2CC(=O)N(c3ccc(OC)cc3)C2=O)s1 (stereo unspecified) | 0
CC(=O)Nc1ccc(S(=O)(=O)NC2=NCN(C)CN2)cc1 | 8
COc1cc(-n2c(C)nc3cc(C(=O)NCCN4CCOCC4)ccc32)cc(OC)c1OC | 7
Cc1cc(C)n(-c2ccc(Cl)c(C(=O)Nc3ccc(-c4nnc5n4CCCCC5)cc3)n2)n1 | 9
O=C(NCc1ccncc1)Nc1ccc(Cl)cc1Cl | -3
COC(=O)N/N=C/c1cn(Cc2ccc(Cl)cc2Cl)c2ccccc12 | -2
COc1cc2c3nnc(-c4ccc(F)cc4)c-3cn(Cc3cccc(F)c3)c2cc1OC | 809*
Oc1c(Cl)cc(Cl)c2cccnc12 | 9
CC[C@H](C)[C@H](NC(N)=O)C(=O)NCCc1ccc(Cl)cc1 | 133
Cc1c(C(=O)NCc2cccnc2)oc2c1C(=O)CC(C)(C)C2 | -79
CCN(CC)CCOc1ccc(/C(=C(/Cl)c2ccccc2)c2ccccc2)cc1 | 280*
CCOCCCNC(=O)CSc1ccccc1 | 8
O=C(Oc1oc(-c2ccco2)nc1C=Nc1ccc(Cl)cc1)c1ccco1 | -7
Cc1c(NC(=O)COC(=O)CCC(=O)c2ccc(Cl)cc2)c(=O)n(-c2ccccc2)n1C | 8
O=C(CCCN1C(=O)c2ccccc2C1=O)Nc1cccnc1 | -10
Cc1noc(C)c1CSc1nc2ccccc2s1 | 3
Cc1cc(C)c2nc(/N=C(\N)NC(=O)Nc3ccccc3)nc(C)c2c1 | 5
O=C(c1ccccc1)N1CCc2ccccc21 | 0
Cc1cccc(-c2nsc(SCC(=O)Nc3nccs3)n2)c1 | 121*

Screening data deposited in PubChem by Columbia University Molecular Screening Center.
